The test system of experiment [1] is NCI-H460. Kind of experiment: Cytotoxicity against human NCI-H460 cells after 72 hrs by MTT assay. It counts as functional, cell-based. The note with it: NCI-H460, 72 h. The method, boiled down: (§1)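 Cells grown in MEM with 10% FBS; about 4×10^3 cells per well, preincubated 24 h at 37 °C in 5% CO₂, then exposed to compounds for 72 h. MTT at a […] added for 4 h at 37 °C. Formazan dissolved in DMSO; absorbance read at 492 nm against 630 nm reference. Three runs per line; IC50 reported as mean ± SD.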
For orientation: Tetrazolium dyes change colour on reduction, which living cells bring about.

Experiment [2] deals with A549. In words: Cytotoxicity against human A549 cells after 72 hrs by MTT assay. The note with it: A549, 72 h. Type of experiment: functional, cell-based. The method, boiled down:
as §1

The species entered for experiment [3] is Homo sapiens. In words: Inhibition of colchicine binding to tubulin (unknown origin) pretreated for 1 hr followed by colchicine addition by spectrofluorometric method. The method, boiled down: (§2)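 Tubulin preincubated 1 h at 37 °C with test agent (0, 1.6, 5, 15 μM), then colchicine added to a final 5 μM. Fluorescence read at excitation 365 nm and emission 435 nm, with buffer blank subtracted. Value is F/F0 × 100%, where F0 is fluorescence of the colchicine–tubulin complex without competitor.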

For experiment [4], the species on record is Homo sapiens. Kind of experiment: Inhibition of tubulin polymerization in human HT-29 cells assessed as microtubule disruption by measuring scattered short microtubule fragment in cytoplasm at 88 nM after 24 hrs by DAPI staining based immunofluorescence microscopic analysis. Type of experiment: cell-based. The method, boiled down:
(§3)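 HT-29 seeded at 1×10^4 per well, grown 24 h, then treated 24 h; controls received medium. Fixed in 4% formaldehyde/PBS (30 min, −20 °C), permeabilized with 0.2% Triton X-100, and blocked with 5% BSA. Stained with anti-α-tubulin (1:100, overnight, 4 °C), then FITC anti-mouse secondary (1:100, 2 h, 37 °C). DAPI counterstain; imaged by fluorescence microscopy.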

For experiment [5], the system named is HT-29. Kind of experiment: Potency index, ratio of crolibulin IC50 to test compound IC50 for human HT-29 cells. It counts as functional.
Experiment [6] is filed under the species Homo sapiens. In words: Inhibition of tubulin polymerization in human HT-29 cells assessed as abnormal microtubule network formation at 88 nM after 24 hrs by DAPI staining based immunofluorescence microscopic analysis. It counts as cell-based. The method, boiled down: as §3
In experiment [7] the test system is HT-29. In words: Cytotoxicity against human HT-29 cells after 72 hrs by MTT assay. It counts as functional, cell-based. The note with it: HT-29, 72 h. The method, boiled down: as §1
Experiment [8] deals with SMMC-7721. In words: Cytotoxicity against human SMMC7721 cells after 72 hrs by MTT assay. It counts as functional, cell-based. The note with it: SMMC-7721, 72 h. The method, boiled down:
as §1

In experiment [9] the test system is MKN-45. In words: Cytotoxicity against human MKN45 cells after 72 hrs by MTT assay. The note with it: MKN-45, 72 h. Type of experiment: functional, cell-based. The method, boiled down:
as §1

Experiment [10] concerns HT-29. Kind of experiment: Potency index, ratio of CA-4 IC50 to test compound IC50 for human HT-29 cells. It counts as functional.
For experiment [11], the species on record is Homo sapiens. In words: Inhibition of tubulin polymerization in human HT-29 cells assessed as abnormal microtubule network formation at 20 nM after 24 hrs by DAPI staining based immunofluorescence microscopic analysis. It counts as cell-based. The method, boiled down:
as §3

For experiment [12], the species on record is Homo sapiens. Kind of experiment: Inhibition of tubulin polymerization in human HT-29 cells assessed as microtubule disruption by measuring scattered short microtubule fragment in cytoplasm at 20 nM after 24 hrs by DAPI staining based immunofluorescence microscopic analysis. It counts as cell-based. The method, boiled down:
as §3

For experiment [13], the species on record is Homo sapiens. Kind of experiment: Inhibition of colchicine binding to tubulin (unknown origin) up to 15 uM pretreated for 1 hr followed by colchicine addition by spectrofluorometric method. The method, boiled down: as §2

As a reminder, the IC50 is the concentration that gives 50% inhibition. Low values mean higher potency, high ones lower potency.

SMILES strings stand for the structures. Calls of active or inactive are those of the source. The rule behind the calls is not given here.

As to `N#Cc1c(-c2ccc(F)cc2F)cc(-c2c[nH]c3ccccc23)n2cc(CNC3CCCCC3)nc12`, the IC50 in experiment [1] is 40 nM; in [2], 540 nM; in experiment [7], 10 nM; in [8] it was 5.6 µM; in [9] it was 2400 nM. Moreover, the inhibition entry in experiment [3] is “Dose-dependent effect”. For the same molecule, the inhibition entry in [4] and in experiment [6] was “Active” each time. For the same molecule, the “Ratio IC50” value in experiment [5] was found to be 52; in [10] it was 5.

In the case of `COc1ccc(/C=C\c2cc(OC)c(OC)c(OC)c2)cc1O` [COMBRETASTATIN A4], the 50% inhibitory concentration (IC50) in experiment [1] worked out at 80 nM; in experiment [2], 430 nM; in experiment [7], 50 nM; in [8], 1.92 µM; in experiment [9], 110 nM. Besides, the inhibition entry in experiment [11], in experiment [12] and in experiment [13] was “Active” in each case.

(Values after ChEMBL document CHEMBL4052675, “Synthesis, biological evaluation and molecular modeling of imidazo[1,2-a]pyridine derivatives as potent antitubulin agents” (Bioorg Med Chem, 2017).)
